High-throughput results as filed in PubChem.
Rows were chosen to be rich in hits. Some 3.7% of all compounds tested hit in one or more screens of this group.
DENV2 CPE – inhibitors of DENV2 cytopathic effect, primary screen, cell-based, plate reader, single concentration | DENV2-infected cells, cytopathic effect rescue | CPE inhibition, % at 9.99 µM | hit rate 1.7% among 350,000 | AID 651640, 2012; in the data active = CPE inhibition above about 20%, passing the limit was not always enough; inconclusive = no clear call, values can overlap the other calls; tested in BHK-21 cells;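 also: 0% = median of neutral control wells and 100% = median of positive control wells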
E-selectin induc – E-selectin induction in HUVECs, primary screen, imaging, HUVEC, immunofluorescence imaging, single point; activation, % at 7.58 µM; AID 686992, 2013; P16581; normalized: neutral wells 0, TNF-alpha wells 100; hit rate 0.37% among 260,000;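 active = mean E-selectin-positive cell signal at least 10% of the positive control, reached in at least 60% of replicates, without over 20% cell loss; inconclusive = no rule given, readout overlaps actives, possibly toxicity-flagged; inactive = the rest, including those meeting only one limit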
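material = human umbilical vein endothelial cells (HUVEC), E-selectin induction | quantity = 3,000 cells/well | medium = EGM-2 growth medium on 0.1% gelatin-coated wells | technique = immunofluorescence imaging | read-out basis = % PE-positive cells | control set = TNF-alpha positive control, DMSO neutral control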
FGF22 binding – binders of human FGF22 protein, primary screen, FGF22 synaptogenesis inhibitor project, biophysical, thermal shift, single point | recombinant FGF22 thermal shift, SYPRO orange fluorescence; percent of sucrose octasulfate shift, DMSO zero | activity (Tm shift, normalised), % at 9.99 µM | hit rate 1.5% among 340,000;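 active = mean Tm shift, scaled 0 neutral to 100 positive control, at about 1.3% or above, every replicate too, limit read from the data; inconclusive = no clear call, values can overlap the other calls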
Target sequence (Q9HCT0 whole entry, looked up): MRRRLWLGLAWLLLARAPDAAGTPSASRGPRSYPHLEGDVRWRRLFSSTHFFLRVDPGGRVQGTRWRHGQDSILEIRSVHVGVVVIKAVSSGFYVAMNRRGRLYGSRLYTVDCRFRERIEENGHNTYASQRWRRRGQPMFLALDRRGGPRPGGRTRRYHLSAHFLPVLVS
F508del corr – F508del CFTR correction, initial screen, CFBE line, single point; CFBE cells, YFP halide quenching; stimulated with forskolin plus potentiator P3; % fluorescence drop versus neutral controls; activity (quench increase), % at 7.58 µM; hit rate 0.36% among 350,000; AID 720511, 2013;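 active = mean added fluorescence quench of at least 8% versus neutral control, with both replicates also reaching 8%; inconclusive = only one of the mean or replicate conditions met; inactive = mean below 8% and not both replicates reaching 8%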;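 also: cells transiently co-express mutant CFTR-F508del with the halide-sensitive YFP; corrector assay measuring rescue of mutant channel to the surface after 24 h compound exposure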
ERAP1 HTS inh – human ERAP1 aminopeptidase inhibitors, primary screen, biochemical, single point, plate reader. Endoplasmic reticulum aminopeptidase 1 (Homo sapiens), Q9NZ08. recombinant ERAP1, Leu-AMC fluorescence, 60 min. inhibition, % at 10.7 µM. hit rate 0.15% among 340,000;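 active = mean replicate inhibition of at least 30%, or all replicates individually reaching that 30% level; inactive = mean below 30% and not every replicate reaching it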;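 also: 0% = neutral control wells and 100% = L-leucinethiol positive control wells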
The depositor's hits bear a star; ? = inconclusive; . = not tested or not shown; ! = a repeat was not active.

SMILES	DENV2 CPE	E-selectin induc	FGF22 binding	F508del corr	ERAP1 HTS inh
CN(C)C(=O)c1cccc(-c2ccc3c(c2)[C@H]2[C@H](CCN2S(=O)(=O)c2ccccc2)[C@@H](CO)N3)c1	-3	0	0	3	-1
COc1ccccc1C#Cc1ccc2c(c1)O[C@H](CN(C)Cc1cccnc1)[C@H](C)CN([C@@H](C)CO)S2(=O)=O	-1	0	0	8.2*	2
COc1ccc(C#Cc2ccc([C@@H]3[C@H](CO)N4CCCCN(C(=O)Nc5ccccc5)C[C@@H]34)cc2)cc1	34*	-1	-1	-5	4
C=CCOC(=O)C(=O)/C=C/c1ccc2c(c1)Cc1ccccc1-2	37*!	0	0	1	-1
COc1ccc(NC(=O)c2ccc3c(c2)C(=O)N(Cc2cccnc2)C3=O)cc1	.	.	.	.	2
COc1ccc(S(=O)(=O)Nc2ccc3c(c2)C(=O)N([C@@H](C)CO)C[C@H](C)[C@@H](CN(C)C(=O)Nc2cccc4ccccc24)O3)cc1	3	80*	0	-1	0
CCCNC(=O)N(C)C[C@@H]1Oc2ncc(C3=CCCC3)cc2C(=O)N([C@H](C)CO)C[C@H]1C	-2	58*	0	1	-2
COc1cc(O)c(C(C)=O)c2c1C=CC(C)(C)O2	27*	.	0	-2	1
CC(C)CC#Cc1ccc2c(c1)O[C@H](CN(C)S(=O)(=O)c1cccc(F)c1)[C@H](C)CN([C@H](C)CO)S2(=O)=O	22*	0	0	2	-2
CC(=O)N1C[C@H]2CON(C)[C@H]2C[C@H]1c1ccc(-c2ccccc2)cc1	0	0	0	1	6
CCCC(=O)Nc1ccc2c(c1)C(=O)N(C)C[C@@H](OC)[C@@H](C)CN(Cc1ccc(-c3ccccn3)cc1)[C@H](C)CO2	27*	0	0	1	2
COc1ccc(C(=O)CC(C#N)c2ccc3c(c2)OCO3)cc1OC (stereo not drawn)	0	0	0	0	-2
O=C(Cc1ccccc1)N1CC(=O)N2[C@H](CO)[C@@H](c3ccc(-c4ccccc4)cc3)[C@@H]2C1	4	0	.	12*	2
C[C@H](CO)N1C[C@H](C)[C@H](CN(C)Cc2ccc(-c3ccccc3)cc2)Oc2c(NC(=O)c3nc4ccccc4s3)cccc2C1=O	41*	0	0	6	2
Cc1cc(NC(=S)NC(=O)c2ccco2)c2ccccc2n1	10	2	43*	-3	-2
CC(=O)Nc1ccc(NC(=O)C2CCCN2C(=O)Nc2cccc(F)c2)cc1 (stereo not drawn)	8	.	0	2	-2
O=[N+]([O-])c1ccc(S(=O)Cc2ccccc2)c([N+](=O)[O-])c1 (stereo not drawn)	0	0	0	-3	0
O=C(C[C@H]1CC[C@@H]2[C@H](COC[C@H](O)CN2S(=O)(=O)c2cccc(Cl)c2)O1)N1CCCCC1	-1	0	0	0	.
C[C@@H]1CCCCO[C@H](CN(C)C(=O)CCC(F)(F)F)[C@@H](C)CN([C@@H](C)CO)C(=O)c2cc(NC(=O)CCCN(C)C)ccc2O1	-4	0	0	0	.
CC(C)(C)OC(=O)N1CCC[C@@H]1C(=O)NCc1ccccc1	0	0	0	1	-6
CCNC(=O)C[C@@H]1CC[C@H]2[C@H](COc3ccc(NC(=O)C4CCCCC4)cc3C(=O)N2C)O1	1	0	.	4	0
O=C(C[C@@H]1CC[C@@H]2[C@H](COC[C@@H](O)CN2S(=O)(=O)c2cccc(Cl)c2)O1)Nc1ccccc1	-5	0	0	-3	-4
COc1cc(/C=C(\NC(C)=O)C(=O)Nc2ccccc2C)ccc1OC(C)=O	21*	.	.	1	0
O=C(Nc1ccc(F)cc1)N1CC(=O)N2[C@H](C1)[C@H](c1ccc(-c3cccc(F)c3)cc1)[C@@H]2CO	6	0	0	1	1
CC1(C(=O)NS(=O)(=O)c2cccc(F)c2)CCN1C(=O)Cc1ccc(-c2ccccc2)cc1 (stereo not drawn)	-4	0	0	2	0
SMILES	DENV2 CPE	E-selectin induc	FGF22 binding	F508del corr	ERAP1 HTS inh
COc1ccc(NC(=O)N(C)C[C@@H]2Oc3c(NC(=O)c4ccc(-c5nccs5)cc4)cccc3C(=O)N([C@@H](C)CO)C[C@@H]2C)cc1	-7	-7	0	2	-2
C[C@H]1CN([C@@H](C)CO)C(=O)Cc2cc(NS(=O)(=O)c3cccs3)ccc2O[C@H]1CN(C)C	-2	-11	0	0	0
CN1C(=O)c2cc(NS(C)(=O)=O)ccc2OC[C@@H]2O[C@@H](CC(=O)N3CCOCC3)CC[C@@H]21	-2	0	0	.	2
CC(C(=O)NCc1ccccc1)n1c(CSCCOc2ccccc2)nc2ccccc21 (stereo not drawn)	40*	0	0	-1	0
C[C@@H]1CN([C@@H](C)CO)C(=O)c2cc(NS(=O)(=O)c3ccc(F)cc3)ccc2O[C@@H](C)CCCCO[C@@H]1CN(C)C(=O)Nc1ccccc1	5	0	0	2	.
COc1ccc(CN(C)C[C@@H]2OCCCC[C@H](C)Oc3ccc(NC(=O)Nc4c(C)noc4C)cc3C(=O)N([C@@H](C)CO)C[C@@H]2C)cc1	-1	0	0	0	0
CCOC(=O)COc1ccc2c(C#N)c3ccccn3c2c1	1	1	0	-2	-4
C[C@H](CO)N1C[C@H](C)[C@@H](CN(C)Cc2ccc(Oc3ccccc3)cc2)Oc2c(NC(=O)C3CCCCC3)cccc2C1=O	3	0	-1	5	0
CC1(C(=O)NCc2ccccc2)Cc2c(-c3ccc(C(N)=O)cc3)ccnc2O1 (stereo not drawn)	6	2	0	15*	1
Cc1cccc(S(=O)(=O)N[C@H]2CC[C@H](CCn3cc(-c4ccccn4)nn3)O[C@H]2CO)c1	-1	1	0	3	-3
CN(C)C(=O)c1cccc(-c2ccc(C3[C@@H]4CN(Cc5nccs5)C[C@H]3N4)cc2)c1 (stereo partly drawn)	?	0	0	2	.
COC1=CC(=O)OC(c2cccc([N+](=O)[O-])c2)C1 (stereo not drawn)	41*	0	0	0	2
Cc1ccc(-n2nc(C)c(/C=N/NC(=O)c3cccnc3)c2Cl)cc1	-9	0	0	3	1
CCCC(=O)N1CCC2(CC1)CN(C(=O)COC)[C@@H](CO)c1c2c2ccc(OC)cc2n1C	-1	0	0	1	1
CS(=O)(=O)N1CCC(C(=O)NCc2ccccc2)CC1	-2	.	44*	0	0
CCOc1ccc(NC(=O)CN(C)C(=O)c2ccccc2OCc2c(C)noc2C)cc1OCC	25*	.	-1	-1	0
COc1ccc(C(=O)N(CCc2ccccc2)Cc2ccccc2)c(OC)n1	6	30*	0	0	-2
